Results collected from several papers.
Target: Dual specificity protein kinase CLK4 (CLK4, Homo sapiens, UniProt Q9HAZ1)

CN(C)c1ncc(F)c(-c2cnn3ncccc23)n1 — remaining binding (binding; 1 µM): 61%
COc1ncc2cc3ccccc3nc2c1C#N — remaining binding (cell-free assay, competition with immobilised ligand; 5 µM): 86%
CO[C@@H](C)c1c(Nc2ccc([C@H](N(C)C(=O)C3CCS(=O)(=O)CC3)C(F)(F)F)cc2)cnc2cc(Cl)nn12 — remaining binding (cell-free assay, competition with immobilised ligand; 1 µM): 94%
O=C(Nc1c[nH]nc1C(=O)NC1CCNCC1)c1cc(F)cc(F)c1 — remaining binding (binding, competition with immobilised ligand; 1 µM): 75%
O=C(NCCCC1CCCCC1)c1ccc(CNC(=O)c2cnn(-c3ccccc3)c2C(F)(F)F)cc1 — remaining binding (cell-free assay, competition with immobilised ligand; 0.1 µM): 100%
COc1cnc(Nc2cccc(S(N)(=O)=O)c2)nc1N1CCN(c2ccccc2)C(=O)C1 — remaining binding (binding, competition with immobilised ligand; 1 µM): 93%
O=C(c1ccc(Nc2ncc(Cl)c(-c3cc4ccccc4s3)n2)cc1)N1CCC(N2CCCC2)CC1 — remaining binding (binding, competition with immobilised ligand; 1 µM): 0%
O=C1NC(c2ccccn2)Sc2ccccc21 (stereo not shown) — remaining binding (cell-free assay, competition with immobilised ligand; 1 µM): 97%
CN(C)c1nccc(-c2cnc3ncccn23)n1 — remaining binding (binding; 1 µM): 14%
Cc1c(C(=O)O)cc(-c2ccc(C3CCNCC3)cc2)c2ccc(-c3ccc(C(F)(F)F)cc3)cc12 — remaining binding (binding, competition with immobilised ligand; 1 µM): 100%
F[C@@H]1CCN(c2nccc(-c3cnn4ncccc34)n2)C1 — remaining binding (binding; 1 µM): 60%
O=C(NCCCN1CCOCC1)c1ccc(Nc2ncc(Cl)c(-c3ccc(Cl)s3)n2)cc1 — remaining binding (binding, competition with immobilised ligand; 1 µM): 1.6%
CNC(=O)[C@@H]1CC[C@@H](n2c(-c3ccc4cnccc4c3)nc3ccc(C(=O)NCc4cccc(C(N)=O)c4)cc32)C1 — remaining binding (binding, competition with immobilised ligand; 1 µM): 100%
C[C@H]1CCN(c2nccc(-c3cnn4ncccc34)n2)C1 — remaining binding (binding; 1 µM): 9.9%
O=S(=O)(NC1CCC(c2cc(F)ccc2F)(S(=O)(=O)c2ccc(Cl)cc2)CC1)C(F)(F)F (stereo not shown) — remaining binding (cell-free assay, competition with immobilised ligand; 1 µM): 84%
COc1ccnn2ncc(-c3ccnc(N(C)C)n3)c12 — remaining binding (binding; 1 µM): 4.2%
Cc1noc([C@H]2C[C@@H](c3ccc(C(F)(F)F)cc3)CN(C(=O)N3CCS(=O)(=O)C3)C2)n1 — remaining binding (cell-free assay, competition with immobilised ligand; 1 µM): 83%
C=CC(=O)N1CCC(C(=O)NCC(=O)N2CCN(c3nc(-c4cnc(N)nc4C(F)F)nc(N4CCOCC4)n3)CC2)CC1 — remaining binding (binding, competition with immobilised ligand; 1 µM): 100%
CN(c1nccc(-c2cnn3ncccc23)n1)C1CC1 — remaining binding (binding; 1 µM): 70%
O=C(N1CCS(=O)(=O)CC1)N1C[C@H](c2ccc(OC(F)(F)F)cc2)C[C@H](c2nc(C3CC3)no2)C1 — remaining binding (cell-free assay, competition with immobilised ligand; 1 µM): 100%
N[C@@H]1CCN(c2nccc(-c3cnn4ncccc34)n2)C1 — remaining binding (binding; 1 µM): 25%
O=C(c1ccc(Nc2ncc(Cl)c(-c3ccc(Cl)s3)n2)cc1)N1CCC(N2CCCC2)CC1 — remaining binding (binding, competition with immobilised ligand; 1 µM): 2.1%
